Hits are enriched below; roughly 3.4% of the tested compounds scored in any of these assays.
CHT allo act – CHT positive allosteric modulators, primary screen, cell-based, membrane potential dye, choline EC20; B-score at 10 µM; CHT-expressing cells; stronger effect = higher value; LV-AA mutant CHT in HEK293 cells; actives 0.49% (n = 310,000);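 active = initial fluorescence not abnormally high and integrated response B-score, plate-corrected, over 3 SD above library mean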
VIM-2 inh – VIM-2 metallo-beta-lactamase inhibitors, primary screen, biochemical, epi-absorbance readout, Pseudomonas aeruginosa enzyme. actives 0.89% (n = 290,000). purified VIM-2, nitrocefin hydrolysis, epi-absorbance fluorescence. inhibition, % at 5.6 µM. AID 1527, 2009;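 active = inhibition above the mean of all tested compounds plus 3 SD, cutoff set per screening run, cut at about 7.5% in these data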;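 also: red hydrolysis product quenches plate fluorescence so inhibitors raise well fluorescence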
IMP-1 inhibitor – IMP-1 metallo-beta-lactamase inhibitors, primary screen, biochemical, epi-absorbance readout, Pseudomonas aeruginosa enzyme; metallo-beta-lactamase IMP-1 (Pseudomonas aeruginosa); purified IMP-1, nitrocefin hydrolysis, epi-absorbance fluorescence; inhibition, % at 5.6 µM; actives 0.45% (n = 290,000);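 active = inhibition above the mean plus 3 SD of all compounds in the same screening run, cut at about 4.5% in these data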
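System: Purified IMP-1 | Read-out basis: Percent enzyme inhibition | Controls: IMP-1 with DMSO as 0%, enzyme-free DMSO as 100% | Replicates: One well per compound | Doses: 5.6 µM nominal single concentration | Detection: Epi-absorbance fluorescence, 480 nm excitation, 530 nm emission | Incubation: 25 °C, 15 min preincubation, 25 min reaction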
CHT block – inhibitors of human choline transporter CHT. High affinity choline transporter 1 (Homo sapiens), Q9GZV3. CHT-expressing cells, membrane potential dye, choline response; stronger effect = lower value. B-score at 10 µM. actives 0.86% (n = 310,000);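 active = B-score over 3 SD under the library average, and starting fluorescence ratio not unusually high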;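 also: choline stimulus applied at its EC90 after an EC20 pre-addition; B-score computed on integrated fluorescence ratio after choline addition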
TMEM16A inh – TMEM16A chloride channel inhibitors, primary screen, cell-based, HTS | AID 588511, 2011 | HEK293 TMEM16A/YFP iodide influx fluorescence, ionomycin | actives 1.2% (n = 310,000) | normalized B-score (activity score, 25-100; higher = stronger inhibition) at 10 µM;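 active = ratio plate-corrected score three or more library SD toward inhibition, starting fluorescence score within five deviations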;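 also: score derived from kinetic fluorescence span divided by baseline fluorescence per well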
Target sequence (Q8BHY3 whole entry, looked up): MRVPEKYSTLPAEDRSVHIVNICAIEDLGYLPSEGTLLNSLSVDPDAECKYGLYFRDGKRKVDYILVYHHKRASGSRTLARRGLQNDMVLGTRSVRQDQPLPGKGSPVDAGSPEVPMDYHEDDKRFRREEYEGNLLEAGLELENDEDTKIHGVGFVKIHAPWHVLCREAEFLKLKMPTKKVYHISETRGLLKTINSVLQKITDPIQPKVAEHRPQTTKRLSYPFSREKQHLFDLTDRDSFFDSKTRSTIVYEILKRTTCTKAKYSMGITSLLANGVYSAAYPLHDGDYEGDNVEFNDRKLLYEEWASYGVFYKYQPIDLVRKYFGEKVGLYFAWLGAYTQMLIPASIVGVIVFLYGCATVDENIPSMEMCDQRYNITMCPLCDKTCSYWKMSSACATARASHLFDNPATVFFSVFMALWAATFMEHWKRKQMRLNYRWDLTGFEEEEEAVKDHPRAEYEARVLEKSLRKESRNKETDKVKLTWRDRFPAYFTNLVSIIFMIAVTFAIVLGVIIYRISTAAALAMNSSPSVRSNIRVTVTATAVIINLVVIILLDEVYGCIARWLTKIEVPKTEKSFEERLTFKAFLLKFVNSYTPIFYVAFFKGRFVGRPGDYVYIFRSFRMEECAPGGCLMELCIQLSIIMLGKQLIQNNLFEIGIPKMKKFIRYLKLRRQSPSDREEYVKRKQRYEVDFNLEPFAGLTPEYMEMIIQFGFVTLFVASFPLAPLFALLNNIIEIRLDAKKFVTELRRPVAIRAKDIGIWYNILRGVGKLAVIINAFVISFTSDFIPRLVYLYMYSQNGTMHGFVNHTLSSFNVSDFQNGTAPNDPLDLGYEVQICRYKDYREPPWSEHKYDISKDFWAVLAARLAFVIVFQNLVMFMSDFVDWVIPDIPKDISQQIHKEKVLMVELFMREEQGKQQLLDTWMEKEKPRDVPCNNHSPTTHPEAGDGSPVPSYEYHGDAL
TMEM16A act – TMEM16A chloride channel activators or potentiators, primary screen, cell-based, HTS. Anoctamin-1 (Mus musculus), Q8BHY3. actives 0.3% (n = 340,000). HEK293 TMEM16A/YFP-H148Q/I152L, iodide quench fluorescence; stronger effect = lower value. B-score at 10 µM;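 active = fluorescence-ratio B-score plate-corrected deviation score at least 3 library SD below zero, with starting fluorescence score within 5 deviations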;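 also: channel opened by trigger with iodide after compound preincubation; score built on the fluorescence ratio of max minus min over baseline; more negative score means more quench and so TMEM16A activation or potentiation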
Each line names hits and unclear results; the compound was inactive in the other large screens.

COc1ccc(-c2csc(NC(C)c3nc4cc(C(F)(F)F)ccc4n3CCOCCO)n2)cc1 (stereo unspecified)	TMEM16A inh 25 (no result: VIM-2 inh, IMP-1 inhibitor)
O=C(Cn1[nH]c(=O)c2ccccc2c1=O)Nc1cccc(S(=O)(=O)N2CCCCCC2)c1	TMEM16A inh 100
COCCSc1nc2sc3c(c2c(=O)n1-c1ccccc1)CCN(C)C3	CHT allo act 7.54
CCOC(=O)c1c(CN(C)C)n(-c2ccc(C)cc2)c2cc(Br)c(O)cc12	VIM-2 inh 8.4
COc1ccccc1N=c1oc2c(OC)cccc2cc1C(=O)NCc1ccco1	TMEM16A inh 25
COc1cccc(CN(C(=O)Cc2c[nH]c3ccccc23)C(C(=O)NC2CCCCC2)c2ccc(C)o2)c1 (stereo unspecified)	IMP-1 inhibitor 22
CSc1cccc(NC(=O)/C=C/c2ccccc2)c1	none
C=C1C(=O)C23CCC4C(C)(C(=O)OC)CCCC4(C)C2CCC1(O)C3 (stereo unspecified)	TMEM16A act -8.6 (no result: CHT allo act, VIM-2 inh, IMP-1 inhibitor, CHT block, TMEM16A inh)
COc1cc(OC)c(NS(=O)(=O)c2cc3[nH]c(=O)c(=O)[nH]c3cc2C)cc1Cl	none
Cc1c(NC(=S)N/N=C/c2cccc(O)c2)c(=O)n(-c2ccccc2)n1C	VIM-2 inh 10
Cc1[nH]n(-c2ccccc2)c(=O)c1N=Nc1ccc(C(N)=O)cc1	VIM-2 inh 12
COc1cccc(CN(C)C(=O)c2ccc(OCC(=O)Nc3cccc(C(F)(F)F)c3)c(OC)c2)c1	TMEM16A inh 100 (no result: VIM-2 inh, IMP-1 inhibitor)
Cn1ccnc1SCC(=O)c1cc2ccccc2o1	IMP-1 inhibitor 4.6
O=C(CN1CCCCC1)Nc1cc(Cl)ccc1Oc1ccccc1	TMEM16A inh 100
CCOc1ccc(S(=O)(=O)NCc2ccncc2)cc1	TMEM16A inh 25
COc1ccc(CNC(=O)COC(=O)c2ccc(OCC3CCCO3)cc2)cc1 (stereo unspecified)	none (no result: CHT allo act, VIM-2 inh, IMP-1 inhibitor, CHT block, TMEM16A inh)
Cc1ccc(C)c(NC(=O)C2CCCN2S(=O)(=O)c2ccc3c(c2)n(C)c(=O)c(=O)n3C)c1 (stereo unspecified)	none
C[C@H](CO)N1C[C@H](C)[C@@H](CN(C)Cc2ccc(Oc3ccccc3)cc2)Oc2c(NS(=O)(=O)c3cn(C)cn3)cccc2C1=O	none (no result: CHT allo act, VIM-2 inh, IMP-1 inhibitor, CHT block, TMEM16A inh)
CCOC(=O)C1=CN(Cc2ccco2)S(=O)(=O)N(C)C1CC (stereo unspecified)	none (no result: CHT allo act, VIM-2 inh, IMP-1 inhibitor, CHT block, TMEM16A inh)
O=C(Nc1nnc(-c2ccc3c(c2)CCCC3)o1)C1COc2ccccc2O1 (stereo unspecified)	TMEM16A inh 25
O=C(CN1C(=O)NC2(CCCC2)C1=O)OCC(=O)c1cccc(Cl)c1	none (no result: CHT allo act, VIM-2 inh, IMP-1 inhibitor, CHT block, TMEM16A inh)
O=C(CC(C(=O)O)c1ccc(Cl)cc1Cl)c1ccc(Cl)cc1 (stereo unspecified)	none
CC(C)CCN1CCN(Cc2ccc(C#CC(C)(C)O)s2)CC1CCO (stereo unspecified)	TMEM16A act -8.54
CCN(CC)S(=O)(=O)c1ccc(Cl)c(C(=O)Nc2nncs2)c1	none
COc1ccc(CN2CCN(CCc3ccccc3)C(CCO)C2)cc1Cn1cncn1 (stereo unspecified)	none
Cc1ccc(S(=O)(=O)NC(C)(C)CN2CCC(Cc3ccccc3)CC2)cc1	none
COC(=O)C1=C(C(=O)OC)[C@]2([C@H]3CC=CCN[C@@H](Cc4ccccc4)C(=O)N3Cc3ccccc3)C=C[C@H]1O2	TMEM16A act -10 (no result: CHT allo act, VIM-2 inh, IMP-1 inhibitor, CHT block, TMEM16A inh)
Cc1cccc(NC(=O)CCS(=O)(=O)c2ccc3c(c2)NC(=O)CS3)n1	none
COc1ccc(OC)c(-c2cc(C(=O)NCCCn3ccnc3)no2)c1	VIM-2 inh 8.4
Cc1cc(S(=O)(=O)N2CCCC(N3CCOCC3)C2)c(C)cc1Cl (stereo unspecified)	none
Oc1ccc(N2CCN(c3ccnc4cc(Cl)ccc34)CC2)cc1	none
CN(C)S(=O)(=O)c1cccc(COc2ncnc3c(Cl)cc(Cl)cc23)c1	TMEM16A act -9.47
O=C1CCCN1c1ccc(S(=O)(=O)NCCOc2ccccc2)cc1	none
CCN(CC)C(=O)CSc1nc(-c2cccs2)cc(-c2cccs2)c1C#N	none
CCOC(=O)C(CC)Sc1nnc2c3cc(C)ccc3n(C)c2n1 (stereo unspecified)	VIM-2 inh 9.4
N#Cc1ccc(CN2CCN(C(=O)Cn3nc(C(N)=O)c4ccccc4c3=O)CC2)cc1	none
CCSc1nnc(NC(=O)c2ccc(Br)s2)s1	none
COc1ccc(OC)c(C(c2nnnn2CC2CCCO2)N2CCN(C)CC2)c1 (stereo unspecified)	none
c1ccc2c(NCCc3c[nH]c4ccccc34)c3ccccc3nc2c1	VIM-2 inh 8.1
CN(CCOc1ccccc1)CC(=O)Nc1ccc(Br)cc1F	none
O=C(Nc1ncccc1O)C1CCN(S(=O)(=O)c2ccc3ccccc3c2)CC1	none (no result: VIM-2 inh, IMP-1 inhibitor)
COCC(=O)N1CCCC(N(C)CCc2ccc(OC)c(OC)c2)C1 (stereo unspecified)	IMP-1 inhibitor 8.0
O=C(O)c1ccccc1Nc1cccc(OCc2ccc3ccccc3n2)c1	TMEM16A inh 100 (no result: VIM-2 inh, IMP-1 inhibitor)
COc1ccc(OC)c(C(=O)Nc2c(O)ccc3ccccc23)c1	none (no result: VIM-2 inh, IMP-1 inhibitor)
COc1cccc(C2NC(=O)NC(C)=C2C(=O)Nc2ccccc2C)c1 (stereo unspecified)	none (no result: CHT allo act, CHT block, TMEM16A inh, TMEM16A act)
O=C(NC(=S)NCCC1=CCCCC1)c1ccccc1Br	VIM-2 inh 25
CCc1c(O)nc(SC2CC(=O)N(c3ccccc3)C2=O)[nH]c1=O (stereo unspecified)	TMEM16A act -29.4
CC1CCN(S(=O)(=O)c2cn(CC(=O)Nc3ccc(OC(F)(F)F)cc3)cn2)CC1	IMP-1 inhibitor 8.8
COc1ccc(OCc2ccc(/C=N\NC(=O)c3sccc3C)o2)cc1	none
O=C(CN1C(=O)/C(=C/c2ccccc2Cl)SC1=S)NC1C=CS(=O)(=O)C1 (stereo unspecified)	IMP-1 inhibitor 12.0
Fc1ccccc1-c1nnc2ccc3ccccc3n12	IMP-1 inhibitor 4.8
COc1ccc(OC)c(N=c2oc3c(OC)cccc3cc2C(=O)NCc2ccco2)c1	none (no result: VIM-2 inh, IMP-1 inhibitor)
CCCN(CC(=O)Nc1ccccc1OC)C(=O)c1ccc(S(=O)(=O)NCc2ccco2)cc1	TMEM16A act -45.5 (no result: CHT allo act, VIM-2 inh, IMP-1 inhibitor, CHT block, TMEM16A inh)
CCc1ccc(CNC(=O)C2CCCN(c3nn4c(=O)cc(C)nc4s3)C2)cc1 (stereo unspecified)	none
